Reference: ChEMBL document CHEMBL1944507, “Structure-activity relationships for amide-, carbamate-, and urea-linked analogues of the tuberculosis drug (6S)-2-nitro-6-{[4-(trifluoromethoxy)benzyl]oxy}-6,7-dihydro-5H-imidazo[2,1-b][1,3]oxazine (PA-824)” (J Med Chem, 2012)
Values after ≈ are worked out from the molar mass of the structure shown.

Columns and labels:
Type in all cases: functional
[1] = tested on: Mycobacterium tuberculosis; assay: Antimicrobial activity against Mycobacterium tuberculosis H37Rv ATCC 27294 harboring pFCA-lux AB gene measured under anaerobic condition after 11 days by luminescence analysis; settings: H37Rv ATCC 27294, 264 h
Summary of the method: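 LORA: luminescence-based low-oxygen-recovery assay on nonreplicating M. tb, 11-day anaerobic exposure. MIC is the mean of at least two independent determinations ± SD.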

[2] = tested on: Mycobacterium tuberculosis; assay: Antimicrobial activity against Mycobacterium tuberculosis H37Rv ATCC 27294 harboring pFCA-lux AB gene measured under aerobic condition after 8 days by luminescence analysis; settings: H37Rv ATCC 27294, 192 h
Summary of the method: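 MABA: replicating M. tb H37Rv exposed to compound aerobically for 8 days. […] Mean of at least two independent determinations ± SD.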

[3] = tested on: Mycobacterium tuberculosis; assay: Ratio of MIC for PA-824 to compound MIC for Mycobacterium tuberculosis H37Rv ATCC 27294 harboring pFCA-lux AB gene measured under aerobic condition after 8 days by luminescence analysis

Compound | MIC [1] [µM] | MIC [2] [µM] | Ratio [3]
O=C(N[C@@H]1COc2nc([N+](=O)[O-])cn2C1)c1ccccc1OC(F)(F)F | > 64 | 27 (≈ 10.1 µg/mL) | –
O=C(N[C@@H]1COc2nc([N+](=O)[O-])cn2C1)c1cccc(OC(F)(F)F)c1 | > 64 | 4.9 (≈ 1.82 µg/mL) | –
CN(C(=O)c1ccccc1OC(F)(F)F)[C@@H]1COc2nc([N+](=O)[O-])cn2C1 | > 64 | 45 (≈ 17.4 µg/mL) | –
CN(C(=O)c1cccc(OC(F)(F)F)c1)[C@@H]1COc2nc([N+](=O)[O-])cn2C1 | > 64 | 24 (≈ 9.27 µg/mL) | –
CN(C(=O)c1ccc(OC(F)(F)F)cc1)[C@@H]1COc2nc([N+](=O)[O-])cn2C1 | > 64 | 22 (≈ 8.5 µg/mL) | –
O=[N+]([O-])c1cn2c(n1)OC[C@@H](NS(=O)(=O)c1ccccc1OC(F)(F)F)C2 | > 64 | > 64 | –
O=[N+]([O-])c1cn2c(n1)OC[C@@H](NS(=O)(=O)c1cccc(OC(F)(F)F)c1)C2 | > 64 | > 64 | –
O=[N+]([O-])c1cn2c(n1)OC[C@@H](NS(=O)(=O)c1ccc(OC(F)(F)F)cc1)C2 | > 64 | 9.7 (≈ 3.96 µg/mL) | –
CN([C@@H]1COc2nc([N+](=O)[O-])cn2C1)S(=O)(=O)c1ccccc1OC(F)(F)F | 45 (≈ 19 µg/mL) | 20 (≈ 8.45 µg/mL) | –
CN([C@@H]1COc2nc([N+](=O)[O-])cn2C1)S(=O)(=O)c1cccc(OC(F)(F)F)c1 | 64 (≈ 27 µg/mL) | 12 (≈ 5.07 µg/mL) | –
CN([C@@H]1COc2nc([N+](=O)[O-])cn2C1)S(=O)(=O)c1ccc(OC(F)(F)F)cc1 | 22 (≈ 9.29 µg/mL) | 0.53 (≈ 0.224 µg/mL) | –
O=C(Cc1ccc(OC(F)(F)F)cc1)N[C@@H]1COc2nc([N+](=O)[O-])cn2C1 | 21 (≈ 8.11 µg/mL) | 0.27 (≈ 0.104 µg/mL) | –
O=C(CN[C@@H]1COc2nc([N+](=O)[O-])cn2C1)c1ccc(OC(F)(F)F)cc1 | > 64 | 7.6 (≈ 2.94 µg/mL) | –
O=C(CN[C@@H]1COc2nc([N+](=O)[O-])cn2C1)Nc1ccc(OC(F)(F)F)cc1 | 46 (≈ 18.5 µg/mL) | 0.7 (≈ 0.281 µg/mL) | –
O=C(N[C@@H]1COc2nc([N+](=O)[O-])cn2C1)Oc1ccc(OC(F)(F)F)cc1 | 64 (≈ 24.8 µg/mL) | > 64 | –
O=C(N[C@@H]1COc2nc([N+](=O)[O-])cn2C1)OCc1ccc(OC(F)(F)F)cc1 | 11 (≈ 4.43 µg/mL) | 0.15 (≈ 0.0603 µg/mL) | –
O=C(Nc1ccc(OC(F)(F)F)cc1)N[C@@H]1COc2nc([N+](=O)[O-])cn2C1 | 4.2 (≈ 1.63 µg/mL) | 0.23 (≈ 0.0891 µg/mL) | –
O=C(N[C@@H]1COc2nc([N+](=O)[O-])cn2C1)OCc1ccc(-c2ccc(OC(F)(F)F)cc2)cc1 | 5 (≈ 2.39 µg/mL) | 0.11 (≈ 0.0526 µg/mL) | –
O=C(N[C@@H]1COc2nc([N+](=O)[O-])cn2C1)OCc1ccc(-c2ccc(C(F)(F)F)nc2)cc1 | 4.7 (≈ 2.18 µg/mL) | 0.23 (≈ 0.107 µg/mL) | –
O=C(N[C@@H]1COc2nc([N+](=O)[O-])cn2C1)OCc1ccc(-c2ccc(F)nc2)cc1 | 4.3 (≈ 1.78 µg/mL) | 0.34 (≈ 0.141 µg/mL) | –
O=C(Nc1cccc(-c2ccc(C(F)(F)F)cc2)c1)N[C@@H]1COc2nc([N+](=O)[O-])cn2C1 | 3.6 (≈ 1.61 µg/mL) | 0.035 (≈ 0.0157 µg/mL) | –
O=C(Nc1cccc(-c2ccc(F)cc2)c1)N[C@@H]1COc2nc([N+](=O)[O-])cn2C1 | 3.8 (≈ 1.51 µg/mL) | 0.03 (≈ 0.0119 µg/mL) | –
O=C(Nc1cccc(-c2ccc(OC(F)(F)F)cc2)c1)N[C@@H]1COc2nc([N+](=O)[O-])cn2C1 | 5.8 (≈ 2.69 µg/mL) | 0.25 (≈ 0.116 µg/mL) | –
O=C(Nc1cccc(-c2ccc(C(F)(F)F)nc2)c1)N[C@@H]1COc2nc([N+](=O)[O-])cn2C1 | 13 (≈ 5.83 µg/mL) | 0.22 (≈ 0.0986 µg/mL) | –
O=C(Nc1ccc(-c2ccc(C(F)(F)F)nc2)cc1)N[C@@H]1COc2nc([N+](=O)[O-])cn2C1 | 17 (≈ 7.62 µg/mL) | 0.17 (≈ 0.0762 µg/mL) | –
O=C(Nc1ccc(-c2ccc(F)nc2)cc1)N[C@@H]1COc2nc([N+](=O)[O-])cn2C1 | 11 (≈ 4.38 µg/mL) | 0.24 (≈ 0.0956 µg/mL) | –

Compound | MIC [1] [µM] | MIC [2] [µM] | Ratio [3]
O=C(Nc1ccc(-c2ccnc(C(F)(F)F)c2)cc1)N[C@@H]1COc2nc([N+](=O)[O-])cn2C1 | 13 (≈ 5.83 µg/mL) | 0.36 (≈ 0.161 µg/mL) | –
O=C(NCc1ccc(-c2ccc(C(F)(F)F)cc2)cc1)N[C@@H]1COc2nc([N+](=O)[O-])cn2C1 | > 32 | 0.32 (≈ 0.148 µg/mL) | –
O=C(NCc1ccc(-c2ccc(F)cc2)cc1)N[C@@H]1COc2nc([N+](=O)[O-])cn2C1 | 26 (≈ 10.7 µg/mL) | 0.11 (≈ 0.0453 µg/mL) | –
O=C(COc1ccc(-c2ccc(C(F)(F)F)cc2)cc1)N[C@@H]1COc2nc([N+](=O)[O-])cn2C1 | > 32 | 0.25 (≈ 0.116 µg/mL) | –
O=C(N[C@@H]1COc2nc([N+](=O)[O-])cn2C1)OCc1ccc(-c2ccc(F)cc2)cc1 | 4.2 (≈ 1.73 µg/mL) | 0.085 (≈ 0.0351 µg/mL) | –
O=C(N[C@@H]1COc2nc([N+](=O)[O-])cn2C1)OCc1ccc(-c2ccc(C(F)(F)F)cc2)cc1 | 4.5 (≈ 2.08 µg/mL) | 0.08 (≈ 0.037 µg/mL) | –
O=C(COc1ccc(-c2ccc(C(F)(F)F)nc2)cc1)N[C@@H]1COc2nc([N+](=O)[O-])cn2C1 | 30 (≈ 13.9 µg/mL) | 0.69 (≈ 0.32 µg/mL) | –
O=C(COc1ccc(-c2ccc(F)nc2)cc1)N[C@@H]1COc2nc([N+](=O)[O-])cn2C1 | 31 (≈ 12.8 µg/mL) | 0.69 (≈ 0.285 µg/mL) | –
O=C(COc1ccc(-c2ccc(OC(F)(F)F)cc2)cc1)N[C@@H]1COc2nc([N+](=O)[O-])cn2C1 | 25 (≈ 12 µg/mL) | 0.18 (≈ 0.0861 µg/mL) | –
O=C(COc1ccc(-c2ccc(F)cc2)cc1)N[C@@H]1COc2nc([N+](=O)[O-])cn2C1 | 26 (≈ 10.7 µg/mL) | 0.17 (≈ 0.0701 µg/mL) | –
O=C(Cc1ccc(-c2ccc(F)nc2)cc1)N[C@@H]1COc2nc([N+](=O)[O-])cn2C1 | > 32 | 0.68 (≈ 0.27 µg/mL) | –
O=C(Cc1ccc(-c2ccc(C(F)(F)F)nc2)cc1)N[C@@H]1COc2nc([N+](=O)[O-])cn2C1 | > 32 | 0.46 (≈ 0.206 µg/mL) | –
O=C(Cc1ccc(-c2ccc(OC(F)(F)F)cc2)cc1)N[C@@H]1COc2nc([N+](=O)[O-])cn2C1 | 5 (≈ 2.31 µg/mL) | 0.22 (≈ 0.102 µg/mL) | –
O=C(Cc1ccc(-c2ccc(C(F)(F)F)cc2)cc1)N[C@@H]1COc2nc([N+](=O)[O-])cn2C1 | 23 (≈ 10.3 µg/mL) | 0.44 (≈ 0.196 µg/mL) | –
O=C(Cc1ccc(-c2ccc(F)cc2)cc1)N[C@@H]1COc2nc([N+](=O)[O-])cn2C1 | 11 (≈ 4.36 µg/mL) | 0.33 (≈ 0.131 µg/mL) | –
O=C(CO[C@@H]1COc2nc([N+](=O)[O-])cn2C1)Nc1ccc(OC(F)(F)F)cc1 | 7.8 (≈ 3.14 µg/mL) | 0.24 (≈ 0.0965 µg/mL) | –
CN(C(=O)N(C)[C@@H]1COc2nc([N+](=O)[O-])cn2C1)c1ccc(OC(F)(F)F)cc1 | > 64 | 12 (≈ 4.98 µg/mL) | –
O=[N+]([O-])c1cn2c(n1)OC[C@@H](NC(=S)Nc1ccc(OC(F)(F)F)cc1)C2 | > 64 | 8 (≈ 3.23 µg/mL) | –
O=C(NCc1ccc(OC(F)(F)F)cc1)N[C@@H]1COc2nc([N+](=O)[O-])cn2C1 | 4.1 (≈ 1.65 µg/mL) | 0.27 (≈ 0.108 µg/mL) | –
O=C(Nc1ccc(OC(F)(F)F)cc1)O[C@@H]1COc2nc([N+](=O)[O-])cn2C1 | 2.7 (≈ 1.05 µg/mL) | 0.12 (≈ 0.0466 µg/mL) | 4
CN(C(=O)O[C@@H]1COc2nc([N+](=O)[O-])cn2C1)c1ccc(OC(F)(F)F)cc1 | 5.4 (≈ 2.17 µg/mL) | 0.21 (≈ 0.0845 µg/mL) | –
O=C(NCc1ccc(OC(F)(F)F)cc1)O[C@@H]1COc2nc([N+](=O)[O-])cn2C1 | 17 (≈ 6.84 µg/mL) | 0.25 (≈ 0.101 µg/mL) | –
O=[N+]([O-])c1cn2c(n1)OC[C@@H](OCc1ccccc1OC(F)(F)F)C2 | 8.6 (≈ 3.09 µg/mL) | 1.8 (≈ 0.647 µg/mL) | –
O=[N+]([O-])c1cn2c(n1)OC[C@@H](OCc1cccc(OC(F)(F)F)c1)C2 | 2.1 (≈ 0.754 µg/mL) | 0.36 (≈ 0.129 µg/mL) | –
O=[N+]([O-])c1cn2c(n1)OC[C@@H](NCc1ccc(OC(F)(F)F)cc1)C2 | 5.3 (≈ 1.9 µg/mL) | 0.22 (≈ 0.0788 µg/mL) | –
O=[N+]([O-])c1cn2c(n1)OC[C@@H](OCc1ccc(OC(F)(F)F)cc1)C2 [PRETOMANID] | 2.6 (≈ 0.934 µg/mL) | 0.5 (≈ 0.18 µg/mL) | –
